# ChEMBL document CHEMBL4732044, “Discovery of a promising agent IQZ23 for the treatment of obesity and related metabolic disorders” (Eur J Med Chem, 2020)
# The source made the active and inactive calls. The calls are words filed in the database; no cut-off is given here.
# Columns and labels:
# 3T3-L1 [1] = assay: Activation of AMPK pathway in adipogenic cocktail-induced mouse 3T3-L1 cells with SiRNA-induced AMPKalpha knock down assessed as decrease in TG level at 1 uM after 6 days by GPO-POD assay; format: cell-based; settings: time 6.0 day
# How it was run: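 3T3-L1 cells at 80% density transfected with 50 nM AMPKα siRNA or negative control for 24 h. Once confluent, differentiated with adipogenic cocktail with or without compound. Protein by Western blot normalized to actin. TG measured by GPO-POD kit, normalized to BCA protein, expressed as % of control.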
# 3T3-L1 [2] = assay: Lipid lowering activity in mouse 3T3-L1 cells assessed as adipogenic cocktail-induced triglyceride levels at 1 uM after 3 days by GPO-POD assay relative to control; format: functional; settings: time 3 day
# How it was run: (§1)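 3T3-L1 cells were differentiated (cocktail on days 0–3, insulin thereafter) with 1 µM compound present during defined windows (days 0–3, 3–6, 6–9, or 0–3/0–6/0–9). TG was measured at day 9 by GPO-POD after Triton X-100 lysis and sonication. TG was normalized to BCA protein and expressed as % of differentiated control.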
# Mus musculus [3] = assay: Antiobesity activity in high fat diet-induced obese C57BL/6J mouse model assessed as decrease in calorie intake at 20 mg/kg, ip administered for every other days for 6 weeks; format: functional, organism-based
# How it was run: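 Male C57BL/6J mice (7–8 weeks) fed HFC diet (60% fat, 1% cholesterol) for up to 14 weeks. From week 9, given 20 mg/kg i.p. every other day for 6 weeks in saline with 10% ethanol and 10% castor oil, or vehicle. Body weight and food intake recorded daily. At end, mice fasted 6 h, anesthetized, and blood collected into EDTA. Plasma chemistry run on an auto-analyzer; insulin by ultra-sensitive ELISA.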
# 3T3-L1 [4] = assay: Inhibition of mouse 3T3-L1 cells adipocyte differentiation assessed as reduction in adipogenic cocktail-induced SCD1 protein expression at 0.3 to 1 uM after 6 days by Western blot analysis; format: functional, cell-based; settings: dose 0.3-1 µM, time 6.0 day
# How it was run: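 3T3-L1 preadipocytes were differentiated with cocktail for 3 days, then insulin medium for 3 days, with compound (0.3 or 1 µM) present throughout. Cells were harvested on day 6 and proteins measured by Western blot, with densitometry normalized to actin.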
# 3T3-L1 [5] = assay: Inhibition of mouse 3T3-L1 cells adipocyte differentiation assessed as reduction in adipogenic cocktail-induced SREBP-1c protein expression at 0.3 to 1 uM after 24 hrs by Western blot analysis; format: functional, cell-based; settings: dose 0.3-1 µM
# How it was run: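 3T3-L1 preadipocytes were exposed to adipogenic cocktail with compound (0.3 or 1 µM) and harvested on day 1. Lysates were resolved by SDS-PAGE, immunoblotted (primary antibody overnight at 4 °C, HRP secondary) and quantified by densitometry normalized to actin.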
# 3T3-L1 [6] = assay: Activation of AMPK pathway in mouse 3T3-L1 cells assessed as increase in NRF2 mRNA expression at 0.3 to 1 uM after 24 hrs by RT-qPCR analysis; format: cell-based; settings: filed as activator, dose 0.3-1 µM
# Mus musculus [7] = assay: Antiobesity activity in high fat diet-induced obese C57BL/6J mouse model assessed as decrease in AUC of GTT at 20 mg/kg, ip administered for every other days for 3 weeks by GTT method; format: functional, organism-based
# How it was run: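 Male C57BL/6J mice on HFC diet dosed i.p. For GTT, after 3 weeks of treatment: 6 h fast, then i.p. glucose 2 g/kg. For ITT, after 6 weeks: 6 h fast, then i.p. insulin 0.4 U/mouse. Tail-vein glucose measured at 0, 15, 30, 60 and 120 min; AUC calculated.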
# 3T3-L1 [8] = assay: Lipid lowering activity in mouse 3T3-L1 cells assessed as adipogenic cocktail-induced triglyceride levels at 1 uM up to 9 days by GPO-POD assay relative to control; format: functional, cell-based; settings: time day <=9; how it was run: as §1
# Mus musculus [9] = assay: Anti-hyperglycemic activity in high fat diet-induced obese C57BL/6J mouse model assessed as decrease in blood glucose level at 20 mg/kg, ip; format: functional, organism-based; settings: time hrs <=24, TDE = time-dependent effect
# How it was run: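 C57BL/6J mice fed HFC diet (60% fat, 1% cholesterol). Single i.p. injection of saline or compound at 20 mg/kg. Blood glucose measured with a glucose monitor at 0, 0.5, 1, 2, 4, 8, 12 and 24 h.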
# 3T3-L1 [10] = assay: Lipid lowering activity in mouse 3T3-L1 cells assessed as reduction in adipogenic cocktail-induced triglyceride levels at 1 uM incubated for 6 days by Oil-red O staining based assay; format: functional, cell-based; settings: time 6.0 day
# How it was run: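 Differentiating 3T3-L1 cells were treated at 1 µM for 6 days, then washed with PBS and fixed in 4% formaldehyde for 1 h. Cells were stained with 0.3% Oil Red O for 30 min at room temperature in the dark and imaged at ×200.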
# 3T3-L1 [11] = assay: Activation of AMPK pathway in adipogenic cocktail-induced mouse 3T3-L1 cells assessed as increase in AMP to ATP ratio at 1 uM after 24 hrs; format: cell-based; settings: filed as activator
# [12] = Half life in Sprague-Dawley rat at 2 mg/kg, iv up to 24 hrs by LC-MS/MS analysis; settings: in vivo
# [13] = AUC(0 to t) in Sprague-Dawley rat at 2 mg/kg, iv up to 24 hrs by LC-MS/MS analysis; settings: in vivo
Compound,Activity (3T3-L1 [1]),Activity (3T3-L1 [2]) [%],Activity (Mus musculus [3]),inhibition (3T3-L1 [4]),inhibition (3T3-L1 [5]),Activity (3T3-L1 [6]),Activity (Mus musculus [7]),Activity (3T3-L1 [8]),Activity (Mus musculus [9]),Activity (3T3-L1 [10]),Activity (3T3-L1 [11]),half-life [12] [min],AUC(0-t) at 24 h [13] [ng·h/mL]
COc1ccc2[nH]c(-c3nc(NCCCCN4CCCC4)c4ccccc4n3)c(C=O)c2c1,inactive,74.2,inactive,Active,Active,Active,Active,Active,Tde,Active,–,–,–
CN(C)CCCNc1nc(-c2[nH]c3ccccc3c2C=O)nc2ccccc12,–,–,–,–,–,–,–,–,–,–,Active,188,635
